Laboratory results published in ChEMBL document CHEMBL1129647, “Targeting delavirdine/atevirdine resistant HIV-1: identification of (alkylamino)piperidine-containing bis(heteroaryl)piperazines as broad spectrum HIV-1 reverse transcriptase inhibitors” (J Med Chem, 1996).
Each block holds one molecule with its values, some of them ahead of it.

How the values were obtained:
[1] = Clearance at an iv dose of 15 mg/Kg and po dose of 30.2 mg/Kg; type: ADME, organism-based; details: rat, in vivo
Method in brief: (§1)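 Male Sprague-Dawley rats, fasted, dosed iv and po in a crossover design with a 1 week washout between treatments (N = 3). Compound was given as a solution in propylene glycol/water (80/20, v/v) acidified with a molar excess of methanesulfonic acid. Values are the iv clearance and the absolute oral bioavailability.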

[2] = Bioavailability at an iv dose of 15 mg/Kg and po dose of 30.2 mg/Kg; type: ADME, organism-based; details: rat, in vivo, read-out: Bioavailabiility; method in brief: as §1
[3] = test system: Human immunodeficiency virus 1; experiment: Concentration required to inhibit P24 production by 90% against L-697661 of HIV-1 IIIB (Y181C); type: functional
[4] = Bioavailability at an iv dose of 16 mg/Kg and po dose of 35 mg/Kg; type: ADME, organism-based; details: rat, in vivo, read-out: Bioavailabiility; method in brief: as §1
[5] = molecular target: T1, Human immunodeficiency virus type 1 reverse transcriptase (Human immunodeficiency virus 1, UniProt Q72547)
[6] = Clearance at an iv dose of 16 mg/Kg and po dose of 35 mg/Kg; type: ADME, organism-based; details: rat, in vivo; method in brief: as §1
[7] = molecular target: T2, Human immunodeficiency virus type 1 reverse transcriptase (Human immunodeficiency virus 1, UniProt Q72547, Y181C)
[8] = Bioavailability (dose 15 mg/kg i.v. and 30 mg/kg p.o.); type: ADME, organism-based; details: eutheria, in vivo, po; method in brief: as §1
[9] = molecular target: T1, Human immunodeficiency virus type 1 reverse transcriptase; experiment: Compound was tested for inhibition of HIV-1 WT reverse transcriptase using dTTP as substrate
[10] = test system: Human immunodeficiency virus 1; experiment: In vitro inhibition of recombinant HIV-1 IIIB mutant WT; type: functional, organism-based
[11] = test system: Human immunodeficiency virus 1; experiment: Concentration required to inhibit P24 production by 90% against U-90,152 of HIV-1 MF (P236L); type: functional
[12] = molecular target: T3, Human immunodeficiency virus type 1 reverse transcriptase (Human immunodeficiency virus 1, UniProt Q72547, P236L); experiment: Compound was tested for inhibition of HIV-1 P236L reverse transcriptase using dTTP as substrate
[13] = test system: Human immunodeficiency virus 1; experiment: In vitro inhibition of recombinant HIV-1 IIIB mutant P236L; type: functional, organism-based
[14] = Bioavailability at an iv dose of 15 mg/Kg and po dose of 60 mg/Kg; type: ADME, organism-based; details: in vivo, read-out: Bioavailabiility; method in brief: as §1
[15] = molecular target: T1, Human immunodeficiency virus type 1 reverse transcriptase; experiment: Compound was tested for inhibition of HIV-1 181C cell line using poly(rA)300:oligo(dT)10 as substrate
Method in brief: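 Kinetic inhibition study on homodimeric recombinant HIV-1 RTs (WT, P236L, Y181C), varying dTTP or poly(rA):(dT)10 template:primer. Base assay: 28 °C, 10 min, pH 8.3 Tris-HCl, 10 mM MgCl2, 60 mM NaCl, 2 mM DTT, 0.05% NP-40, [3H]TTP incorporation. TCA-precipitated product collected on glass fibre filters and counted. Ki values derived.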

[16] = test system: Human immunodeficiency virus 1; experiment: Concentration required to inhibit P24 production by 90% against U-90,152 of HIV-1 IIIB (L100I, M230L); type: functional
[17] = Clearance at an iv dose of 15 mg/Kg and po dose of 30 mg/Kg; type: ADME, organism-based; details: in vivo; method in brief: as §1
[18] = molecular target: T3, Human immunodeficiency virus type 1 reverse transcriptase; experiment: Compound was tested for inhibition of HIV-1 P236L reverse transcriptase using poly(rA)300:oligo(dT)10 as substrate
[19] = molecular target: T2, Human immunodeficiency virus type 1 reverse transcriptase; experiment: Compound was tested for inhibition of HIV-1 Y181C reverse transcriptase using dTTP as substrate
[20] = test system: Human immunodeficiency virus 1; experiment: In vitro inhibition of recombinant HIV-1 IIIB mutant Y181C; type: functional, organism-based
[21] = Clearance at an iv dose of 15 mg/Kg and po dose of 60 mg/Kg; type: ADME, organism-based; details: in vivo; method in brief: as §1
[22] = Clearance at an iv dose of 15 mg/Kg and po dose of 240 mg/Kg; type: ADME, organism-based; details: in vivo; method in brief: as §1
[23] = Clearance at an iv dose of 15 mg/Kg and po dose of 120 mg/Kg; type: ADME, organism-based; details: in vivo; method in brief: as §1
[24] = molecular target: T1, Human immunodeficiency virus type 1 reverse transcriptase; experiment: Compound was tested for inhibition of HIV-1 WT reverse transcriptase using poly(rA)300:oligo(dT)10 as substrate
[25] = Bioavailability at an iv dose of 15 mg/Kg and po dose of 120 mg/Kg; type: ADME, organism-based; details: in vivo, read-out: Bioavailabiility; method in brief: as §1
[26] = molecular target: T3, Human immunodeficiency virus type 1 reverse transcriptase
[27] = Clearance at an iv dose of 15.7 mg/Kg and po dose of 31.4 mg/Kg; type: ADME, organism-based; details: rat, in vivo; method in brief: as §1
[28] = Bioavailability at an iv dose of 15.7 mg/Kg and po dose of 31.4 mg/Kg; type: ADME, organism-based; details: rat, in vivo, read-out: Bioavailabiility; method in brief: as §1
[29] = Bioavailability at an iv dose of 12 mg/Kg and po dose of 23 mg/Kg; type: ADME, organism-based; details: rat, in vivo, read-out: Bioavailabiility; method in brief: as §1
[30] = Clearance at an iv dose of 12 mg/Kg and po dose of 23 mg/Kg; type: ADME, organism-based; details: rat, in vivo; method in brief: as §1
[31] = Bioavailability at an iv dose of 14 mg/Kg and po dose of 15 mg/Kg; type: ADME, organism-based; details: rat, in vivo, read-out: Bioavailabiility; method in brief: as §1
Rattus norvegicus = experiment: Bioavailability at an iv dose of 14 mg/Kg and po dose of 28 mg/Kg; type: ADME, organism-based; details: in vivo; method in brief: as §1
[32] = Clearance at an iv dose of 14 mg/Kg and po dose of 15 mg/Kg; type: ADME, organism-based; details: rat, in vivo; method in brief: as §1

SMILES: CC(C)Nc1cccnc1N(C)C1CCN(C(=O)c2cc3cc(NS(C)(=O)=O)ccc3[nH]2)CC1
clearance [1]: 44 mL/min/kg | bioavailability [2]: 4.3% | IC90 [3]: 1000 nM

SMILES: CNC(=O)Nc1ccc2[nH]c(C(=O)N3CCC(N(C)c4ncccc4NC(C)C)CC3)cc2c1
bioavailability [4]: 12.3% | IC50 [5]: 180 nM | clearance [6]: 42 mL/min/kg | IC50 [7]: 1600 nM

SMILES: CCN(c1ncccc1NC(C)(C)C)C1CCN(C(=O)c2cc3cc(NS(C)(=O)=O)ccc3[nH]2)CC1
bioavailability [8]: 14% | Ki [9]: 1030 nM | IC50 [10]: 320 nM | IC90 [3]: 30 nM | IC90 [11]: 190 nM | Ki [12]: 1110 nM | IC50 [13]: 460 nM | bioavailability [14]: 42% | Ki [15]: 3.09 µM | IC90 [16]: 80 nM | clearance [17]: 50 mL/min/kg | Ki [18]: 1600 nM | Ki [19]: 1920 nM | IC50 [20]: 660 nM | clearance [21]: 50 mL/min/kg | clearance [22]: 50 mL/min/kg | clearance [23]: 50 mL/min/kg | Ki [24]: 1380 nM | bioavailability [25]: 124%

SMILES: CC(C)Nc1cccnc1N(C1CC1)C1CCN(C(=O)c2cc3cc(NS(C)(=O)=O)ccc3[nH]2)CC1
IC50 [26]: 700 nM | IC50 [5]: 230 nM | clearance [27]: 22.6 mL/min/kg | bioavailability [28]: 1.6% | IC50 [7]: 940 nM

bioavailability [29]: 75% | clearance [30]: 13 mL/min/kg
SMILES: CCNc1cccnc1N1CCN(C(=O)c2cc3cc(OC)ccc3[nH]2)CC1.CS(=O)(=O)O [ATEVIRDINE SULPHATE]

bioavailability [31]: 64% | Bioavailabiility (Rattus norvegicus): 169% | clearance [32]: 13.6 mL/min/kg
SMILES: CC(C)Nc1cccnc1N1CCN(C(=O)c2cc3cc(NS(C)(=O)=O)ccc3[nH]2)CC1.CS(=O)(=O)O [DELAVIRDINE MESYLATE]
